Where a SMILES comes first, the peptide text is derived from it. [ ]: non-standard residue; d: D form. The star is where a group is joined. Adenosine(5'-uronoyl) = Nc1ncnc2c1ncn2[C@@H]1O[C@H](C(=O)*)[C@@H](O)[C@H]1O; Ahx = NCCCCCC(=O)O
Tests used:
[1] = target: Ribosomal protein S6 kinase alpha-4 (Homo sapiens) (UniProt O75676); test: Inhibition of MSK2 at 100 nM relative to control
Outline: (§1)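 Activity is expressed as percent inhibition versus control incubations lacking inhibitor. Values are means of duplicate determinations.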

[2] = target: Serine/threonine-protein kinase D1 (Homo sapiens) (UniProt Q15139); test: Inhibition of PKCmu at 100 nM relative to control; outline: as §1
Chain of Serine/threonine-protein kinase D1 (Homo sapiens) (Q15139 whole entry): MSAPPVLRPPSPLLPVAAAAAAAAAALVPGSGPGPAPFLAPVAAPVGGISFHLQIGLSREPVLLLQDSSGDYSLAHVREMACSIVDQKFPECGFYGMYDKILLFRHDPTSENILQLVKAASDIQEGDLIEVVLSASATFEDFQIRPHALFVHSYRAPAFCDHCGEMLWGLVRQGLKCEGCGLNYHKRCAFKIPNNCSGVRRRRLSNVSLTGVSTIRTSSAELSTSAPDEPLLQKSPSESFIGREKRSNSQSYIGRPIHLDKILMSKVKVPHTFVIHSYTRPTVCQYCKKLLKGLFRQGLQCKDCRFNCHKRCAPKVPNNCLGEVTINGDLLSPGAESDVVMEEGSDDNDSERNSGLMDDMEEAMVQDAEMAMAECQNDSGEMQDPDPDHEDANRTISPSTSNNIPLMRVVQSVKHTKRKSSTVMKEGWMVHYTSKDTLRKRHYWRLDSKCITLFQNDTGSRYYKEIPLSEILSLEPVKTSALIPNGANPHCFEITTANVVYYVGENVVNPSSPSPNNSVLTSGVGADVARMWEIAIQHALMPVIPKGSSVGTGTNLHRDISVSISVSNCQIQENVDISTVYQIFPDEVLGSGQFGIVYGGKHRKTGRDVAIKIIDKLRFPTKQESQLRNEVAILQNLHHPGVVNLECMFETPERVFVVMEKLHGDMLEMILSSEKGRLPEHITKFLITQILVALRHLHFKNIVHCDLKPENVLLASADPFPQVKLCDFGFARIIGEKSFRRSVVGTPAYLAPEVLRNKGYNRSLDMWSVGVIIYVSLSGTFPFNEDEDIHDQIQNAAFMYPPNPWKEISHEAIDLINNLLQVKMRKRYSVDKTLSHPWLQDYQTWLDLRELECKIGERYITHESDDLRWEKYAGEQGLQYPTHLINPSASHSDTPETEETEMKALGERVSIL

[3] = target: Ribosomal protein S6 kinase alpha-5 (Homo sapiens) (UniProt O75582); test: Inhibition of MSK1 at 100 nM relative to control; outline: as §1
Chain of Ribosomal protein S6 kinase alpha-5 (Homo sapiens) (O75582 whole entry, looked up): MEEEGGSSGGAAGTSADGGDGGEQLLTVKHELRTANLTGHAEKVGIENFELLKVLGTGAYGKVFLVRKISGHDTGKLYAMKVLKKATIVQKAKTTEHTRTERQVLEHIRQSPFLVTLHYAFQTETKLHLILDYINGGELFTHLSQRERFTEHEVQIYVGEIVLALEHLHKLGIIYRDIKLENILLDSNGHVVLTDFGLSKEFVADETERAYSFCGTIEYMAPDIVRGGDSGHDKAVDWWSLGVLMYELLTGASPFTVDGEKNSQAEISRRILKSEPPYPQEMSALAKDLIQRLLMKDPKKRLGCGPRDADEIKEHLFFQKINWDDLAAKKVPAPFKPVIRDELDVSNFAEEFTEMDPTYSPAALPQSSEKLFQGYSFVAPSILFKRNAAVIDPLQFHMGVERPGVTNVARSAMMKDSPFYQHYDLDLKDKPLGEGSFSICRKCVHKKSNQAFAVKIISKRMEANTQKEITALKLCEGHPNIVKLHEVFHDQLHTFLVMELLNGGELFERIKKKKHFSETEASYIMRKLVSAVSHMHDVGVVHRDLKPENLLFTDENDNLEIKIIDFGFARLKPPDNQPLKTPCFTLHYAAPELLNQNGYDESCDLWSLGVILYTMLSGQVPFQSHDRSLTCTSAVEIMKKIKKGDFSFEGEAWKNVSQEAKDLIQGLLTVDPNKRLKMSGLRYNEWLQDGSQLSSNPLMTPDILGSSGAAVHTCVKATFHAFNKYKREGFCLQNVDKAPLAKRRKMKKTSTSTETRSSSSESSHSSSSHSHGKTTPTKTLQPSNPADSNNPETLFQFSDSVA

[4] = target: Serine/threonine-protein kinase D3 (Homo sapiens) (UniProt O94806); test: Inhibition of PKD3 at 100 nM relative to control; outline: as §1
Chain of Serine/threonine-protein kinase D3 (Homo sapiens) (O94806 whole entry): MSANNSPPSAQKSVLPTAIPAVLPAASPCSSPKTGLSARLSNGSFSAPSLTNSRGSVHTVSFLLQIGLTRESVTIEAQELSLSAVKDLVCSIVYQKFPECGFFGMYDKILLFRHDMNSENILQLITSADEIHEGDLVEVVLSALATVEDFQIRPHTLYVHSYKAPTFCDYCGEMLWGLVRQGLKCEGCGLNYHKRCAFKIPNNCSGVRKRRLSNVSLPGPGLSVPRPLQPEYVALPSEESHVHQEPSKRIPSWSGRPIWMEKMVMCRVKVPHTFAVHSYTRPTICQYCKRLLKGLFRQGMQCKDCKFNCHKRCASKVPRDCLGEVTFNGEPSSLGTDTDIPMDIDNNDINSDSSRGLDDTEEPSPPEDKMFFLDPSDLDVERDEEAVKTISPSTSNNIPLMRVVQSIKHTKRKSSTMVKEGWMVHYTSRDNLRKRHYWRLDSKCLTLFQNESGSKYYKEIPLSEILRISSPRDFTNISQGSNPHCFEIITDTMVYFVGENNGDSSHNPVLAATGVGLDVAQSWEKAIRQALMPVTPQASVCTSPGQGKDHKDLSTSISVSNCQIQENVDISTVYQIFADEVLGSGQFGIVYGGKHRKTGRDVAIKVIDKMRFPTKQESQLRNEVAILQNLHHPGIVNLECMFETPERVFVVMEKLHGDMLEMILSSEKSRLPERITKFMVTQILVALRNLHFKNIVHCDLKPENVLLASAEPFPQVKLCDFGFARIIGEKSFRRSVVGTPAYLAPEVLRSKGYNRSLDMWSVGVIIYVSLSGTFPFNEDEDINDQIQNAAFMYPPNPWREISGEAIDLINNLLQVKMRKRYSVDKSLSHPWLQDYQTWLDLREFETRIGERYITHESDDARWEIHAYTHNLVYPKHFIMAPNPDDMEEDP

[5] = target: RAC-gamma serine/threonine-protein kinase (Homo sapiens, UniProt Q9Y243); conditions: 100 nM
[6] = target: Rho-associated protein kinase 2 (Bos taurus) (UniProt Q28021); test: Binding affinity to ROCK2 by fluorescence polarization assay
[7] = target: Serine/threonine-protein kinase PAK 6 (Homo sapiens) (UniProt Q9NQU5); test: Inhibition of PAK6 at 100 nM relative to control; outline: as §1
Chain of Serine/threonine-protein kinase PAK 6 (Homo sapiens) (Q9NQU5 whole entry, looked up): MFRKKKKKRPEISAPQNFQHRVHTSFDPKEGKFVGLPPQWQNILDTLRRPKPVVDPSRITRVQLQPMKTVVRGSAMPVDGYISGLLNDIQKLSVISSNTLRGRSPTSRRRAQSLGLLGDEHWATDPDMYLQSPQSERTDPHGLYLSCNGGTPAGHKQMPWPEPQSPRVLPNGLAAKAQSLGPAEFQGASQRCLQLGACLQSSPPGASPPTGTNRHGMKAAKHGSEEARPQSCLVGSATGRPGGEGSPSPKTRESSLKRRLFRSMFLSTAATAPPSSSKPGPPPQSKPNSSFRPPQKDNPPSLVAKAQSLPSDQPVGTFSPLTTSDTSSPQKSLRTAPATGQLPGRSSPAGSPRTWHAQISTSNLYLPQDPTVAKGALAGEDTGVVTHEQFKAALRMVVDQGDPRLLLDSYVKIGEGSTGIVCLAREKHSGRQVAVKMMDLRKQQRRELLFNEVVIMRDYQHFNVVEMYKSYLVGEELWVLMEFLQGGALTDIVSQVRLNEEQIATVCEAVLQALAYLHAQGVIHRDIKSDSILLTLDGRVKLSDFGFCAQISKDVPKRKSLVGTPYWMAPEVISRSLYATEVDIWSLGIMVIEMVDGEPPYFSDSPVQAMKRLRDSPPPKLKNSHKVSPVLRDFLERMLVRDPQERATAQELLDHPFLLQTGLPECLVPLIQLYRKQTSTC

[8] = target: Serine/threonine-protein kinase PAK 4 (Homo sapiens) (UniProt O96013); test: Inhibition of PAK4 at 100 nM relative to control; outline: as §1
Chain of Serine/threonine-protein kinase PAK 4 (Homo sapiens) (O96013 whole entry, looked up): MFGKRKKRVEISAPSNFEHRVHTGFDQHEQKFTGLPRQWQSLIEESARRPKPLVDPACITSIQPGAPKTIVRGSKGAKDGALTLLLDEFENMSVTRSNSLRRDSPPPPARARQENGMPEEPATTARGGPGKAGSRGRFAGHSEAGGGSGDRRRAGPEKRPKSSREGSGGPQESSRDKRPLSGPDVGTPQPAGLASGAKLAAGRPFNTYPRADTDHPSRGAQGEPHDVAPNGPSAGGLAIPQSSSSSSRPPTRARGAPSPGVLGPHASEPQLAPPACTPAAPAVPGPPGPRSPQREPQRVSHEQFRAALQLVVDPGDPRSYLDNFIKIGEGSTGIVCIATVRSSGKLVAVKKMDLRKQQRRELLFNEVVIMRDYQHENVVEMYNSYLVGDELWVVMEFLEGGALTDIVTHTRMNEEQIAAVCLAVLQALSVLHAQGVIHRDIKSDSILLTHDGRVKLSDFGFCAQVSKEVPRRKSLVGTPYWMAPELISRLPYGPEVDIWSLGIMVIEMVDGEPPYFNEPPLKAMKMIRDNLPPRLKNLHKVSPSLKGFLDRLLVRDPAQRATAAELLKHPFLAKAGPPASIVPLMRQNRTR

[9] = target: cAMP-dependent protein kinase catalytic subunit alpha (Homo sapiens, UniProt P17612); test: Binding affinity to PKA catalytic subunit alpha by fluorescence polarization assay
[10] = target: Protein kinase C theta type (Homo sapiens) (UniProt Q04759); test: Inhibition of PKCtheta at 100 nM relative to control; outline: as §1
[11] = target: cAMP-dependent protein kinase catalytic subunit PRKX (Homo sapiens) (UniProt P51817); conditions: 100 nM
Chain of cAMP-dependent protein kinase catalytic subunit PRKX (Homo sapiens) (P51817 whole entry): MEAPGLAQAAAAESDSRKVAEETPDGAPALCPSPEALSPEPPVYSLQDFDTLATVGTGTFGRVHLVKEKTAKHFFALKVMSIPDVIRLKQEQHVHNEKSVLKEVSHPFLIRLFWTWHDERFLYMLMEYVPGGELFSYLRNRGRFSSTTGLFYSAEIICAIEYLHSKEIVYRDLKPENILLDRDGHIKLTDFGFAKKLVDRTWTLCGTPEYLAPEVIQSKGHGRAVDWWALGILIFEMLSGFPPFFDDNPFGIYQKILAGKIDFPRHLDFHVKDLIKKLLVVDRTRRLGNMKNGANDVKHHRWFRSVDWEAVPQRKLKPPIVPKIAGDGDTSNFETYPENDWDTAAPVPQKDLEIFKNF

[12] = target: Ribosomal protein S6 kinase alpha-1 (Homo sapiens) (UniProt Q15418); test: Inhibition of RSK1 at 100 nM relative to control; outline: as §1

Chain of Ribosomal protein S6 kinase alpha-4 (Homo sapiens) (O75676 whole entry, looked up): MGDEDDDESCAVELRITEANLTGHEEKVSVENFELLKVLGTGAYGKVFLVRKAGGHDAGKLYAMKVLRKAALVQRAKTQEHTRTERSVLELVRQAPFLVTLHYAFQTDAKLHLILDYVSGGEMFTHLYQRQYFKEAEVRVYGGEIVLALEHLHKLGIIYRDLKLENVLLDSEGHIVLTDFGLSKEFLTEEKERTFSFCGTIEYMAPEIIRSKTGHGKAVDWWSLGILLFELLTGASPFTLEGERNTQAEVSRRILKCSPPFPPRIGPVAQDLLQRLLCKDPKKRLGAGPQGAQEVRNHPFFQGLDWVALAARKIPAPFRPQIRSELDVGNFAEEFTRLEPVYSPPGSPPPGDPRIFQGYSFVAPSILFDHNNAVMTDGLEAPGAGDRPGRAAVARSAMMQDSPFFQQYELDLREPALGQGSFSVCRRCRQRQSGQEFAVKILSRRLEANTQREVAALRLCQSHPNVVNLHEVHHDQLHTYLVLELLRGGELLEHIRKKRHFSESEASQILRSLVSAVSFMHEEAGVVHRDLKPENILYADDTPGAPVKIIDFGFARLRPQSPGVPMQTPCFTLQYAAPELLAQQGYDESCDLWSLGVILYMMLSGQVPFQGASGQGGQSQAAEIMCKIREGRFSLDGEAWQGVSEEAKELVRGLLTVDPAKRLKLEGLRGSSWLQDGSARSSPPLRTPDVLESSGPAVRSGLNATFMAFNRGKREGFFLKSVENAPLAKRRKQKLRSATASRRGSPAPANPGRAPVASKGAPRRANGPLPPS

`N=C(N)NCCC[C@@H](NC(=O)[C@@H](CCCNC(=N)N)NC(=O)[C@@H](CCCNC(=N)N)NC(=O)[C@@H](CCCNC(=N)N)NC(=O)[C@@H](CCCNC(=N)N)NC(=O)[C@@H](CCCNC(=N)N)NC(=O)CCCCCNC(=O)[C@@H](CCCCN)NC(=O)CCCCCNC(=O)[C@H]1O[C@@H](n2cnc3c(N)ncnc32)[C@H](O)[C@@H]1O)C(N)=O` ({Adenosine(5'-uronoyl)-Ahx}-[dK][Ahx][dR][dR][dR][dR][dR][dR]-NH2) showed an inhibition [1] of 109%, an inhibition [2] of 54% and an inhibition [3] of 105%. For the same compound, the inhibition [4] was 55%, the inhibition [5] was 87% and the Kd [6] was under 1 nM. For the same compound, the inhibition [7] was 81%, the inhibition [8] was 81% and the Kd [9] was under 0.5 nM. The inhibition [10] was 97%, the inhibition [11] was 104% and the inhibition [12] was 98%.
